Laboratory results reported in ChEMBL document CHEMBL1156675, “Synthesis and antituberculosis activity of new thiazolylhydrazone derivatives” (Eur J Med Chem, 2008).
≈ marks a conversion by molar mass, not a printed value.

Key:
NIH3T3 = experiment: Cytotoxicity against mouse NIH3T3 cells after 24 hrs by MTT assay; type: cell-based; conditions: NIH3T3, 24 h
Outline: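 NIH/3T3 cells grown in DMEM with 10% fetal calf serum, penicillin and streptomycin at 37 °C, 5% CO2. Plated at 5 × 10⁴ cells/ml, preincubated 24 h, then exposed to compounds (DMSO stocks diluted in medium, final DMSO <0.6%) for 24 h. MTT 0.5 mg/ml final, 4 h, 37 °C; formazan dissolved in DMSO, absorbance 540 nm. Triplicate wells; IC50 = concentration halving absorbance versus control.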

[1] = test system: Mycobacterium tuberculosis; experiment: Antitubercular activity against Mycobacterium tuberculosis H37Rv ATCC 27294 by microplate alamar blue assay; type: functional
[2] = test system: Mycobacterium tuberculosis; experiment: Antitubercular activity against Mycobacterium tuberculosis H37Rv ATCC 27294 at 6.25 ug/ml by microplate alamar blue assay; type: functional
Outline: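 Single-concentration primary screen at 6.25 against H37Rv in BACTEC 12B medium by Microplate Alamar Blue Assay, with results read as percent inhibition on a BACTEC 460 radiometric system. Positive BACTEC culture (GI ≥500) or McFarland No. 1 suspension was inoculated into drug vials and incubated at 37 °C with daily reads. Once the control GI reached ≥30, the daily ΔGI of drug and control vials was compared.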

Row | SMILES | IC50 (NIH3T3) [µg/mL] | MIC [1] [µg/mL] | inhibition at 6.25 µg/mL [2] [%]
1 | COc1ccc(/C(C)=N/Nc2nc(-c3ccc4c(c3)CCC4)cs2)cc1 | 180 (≈ 495 µM) |  | 
2 | C/C(=N\Nc1nc(-c2ccc3c(c2)CCC3)cs1)c1ccccc1 | 200 (≈ 600 µM) |  | 
3 | C/C(=N\Nc1nc(-c2ccc3c(c2)CCC3)cs1)c1ccc(C)cc1 | 49 (≈ 141 µM) |  | 
4 | C/C(=N\Nc1nc(-c2ccc3c(c2)CCC3)cs1)c1ccc(Cl)cc1 | 120 (≈ 326 µM) |  | 
5 | C/C(=N\Nc1nc(-c2ccc3c(c2)CCC3)cs1)c1ccc([N+](=O)[O-])cc1 | 90 (≈ 238 µM) |  | 
6 | C/C(=N\Nc1nc(-c2ccc3c(c2)CCC3)cs1)c1ccc(Cl)c(Cl)c1 | 110 (≈ 273 µM) |  | 
7 | CO[C@H]1/C=C/O[C@@]2(C)Oc3c(C)c(O)c4c(O)c(c(/C=N/N5CCN(C)CC5)c(O)c4c3C2=O)NC(=O)/C(C)=C\C=C\[C@H](C)[C@H](O)[C@@H](C)[C@@H](O)[C@@H](C)[C@H](OC(C)=O)[C@@H]1C [RIFAMPIN] |  | 0.25 (≈ 0.304 µM) | 98
